# Calls of active or inactive are those of the source. The calls are words filed in the database; no cut-off is given here.
# Experiments:
# [1] = system: Klebsiella pneumoniae; assay: Antibacterial activity against Klebsiella pneumoniae assessed as growth inhibition after 18 to 24 hrs; type: functional
# Outline: (§1)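 Clinical isolates from a regional epidemiology institute. Broth microdilution: inoculum 5 × 10⁵ CFU/ml in Müller-Hinton broth (pH 7.3) with serial concentrations of salts, incubated at 35 °C for 18–24 h. MIC taken as lowest concentration with no detectable bacterial growth.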
# [2] = system: Staphylococcus epidermidis; assay: Antibacterial activity against Staphylococcus epidermidis assessed as growth inhibition after 18 to 24 hrs; type: functional; outline: as §1
# [3] = system: Staphylococcus aureus; assay: Antibacterial activity against Staphylococcus aureus assessed as growth inhibition after 18 to 24 hrs; type: functional; outline: as §1
# [4] = system: Proteus; assay: Antibacterial activity against Proteus spp. assessed as growth inhibition after 18 to 24 hrs; type: functional; outline: as §1
# [5] = system: Staphylococcus aureus; assay: Antibacterial activity against Staphylococcus aureus 25923 assessed as DNA migration out of cells at 10 ug/ml after 1 hr by SYBR green staining-based fluorescent microscopic analysis; type: functional, organism-based
# Outline: (§2)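 S. aureus 25923 pre-grown on blood agar at 37 °C, cultured overnight in Müller-Hinton broth (pH 7.3), pelleted and resuspended in PBS. After treatment, cells centrifuged 3000 g 15 min, washed twice in PBS, embedded in agarose microgels, lysed, stained with SYBR Green I and imaged by fluorescence microscopy.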
# [6] = system: Staphylococcus aureus; assay: Antibacterial activity against Staphylococcus aureus 25923 assessed as DNA fragmentation at 10 ug/ml after 1 hr by SYBR green staining-based fluorescent microscopic analysis; type: functional, organism-based; outline: as §2
# [7] = system: Staphylococcus aureus; assay: Antibacterial activity against Staphylococcus aureus 25923 assessed as increase in polydispersity index of plasmid DNA at 0.1 mg/ml after 1 hr by light scatterning method (reference value: 0.425 no unit); type: functional
# [8] = system: Staphylococcus aureus; assay: Antibacterial activity against Staphylococcus aureus 25923 assessed as decrease in zeta potential of plasmid DNA at 0.1 mg/ml after 1 hr by light scatterning method (reference value: -50.7 +/- 1 mV); type: functional
# [9] = system: Staphylococcus aureus; assay: Antibacterial activity against Staphylococcus aureus 25923 assessed as increase in hydrodynamic diameter of plasmid DNA at 0.1 mg/ml after 1 hr by light scatterning method (reference value: 360.7 +/- 18 nm); type: functional
# [10] = system: Staphylococcus aureus; assay: Antibacterial activity against Staphylococcus aureus 25923 assessed as partial DNA fragmentation at 0.01 to 10 mg/ml after 1 hr by agarose gel electrophoresis method
# [11] = Cytotoxicity against human skin fibroblasts after 72 hrs by MTT assay; parameters: species or system Skin fibroblast
# Outline: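 Human skin fibroblasts seeded at 3000 cells/well, attached overnight, then exposed to salt solutions (1 µg/ml–1 mg/ml) for 72 h at 37 °C, 5% CO₂. Cells washed with fresh medium and subjected to MTT assay; reduced product read at 550 nm. CC50 derived.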
# [12] = system: Staphylococcus aureus; assay: Antibacterial activity against Staphylococcus aureus 25923 assessed as increase in hydrodynamic diameter of plasmid DNA at 0.01 mg/ml after 1 hr by light scatterning method (reference value: 360.7 +/- 18 nm); type: functional
# [13] = system: Staphylococcus aureus; assay: Antibacterial activity against Staphylococcus aureus 25923 assessed as increase in polydispersity index of plasmid DNA at 0.01 mg/ml after 1 hr by light scatterning method (reference value: 0.425 no unit); type: functional
# [14] = system: Staphylococcus aureus; assay: Antibacterial activity against Staphylococcus aureus 25923 assessed as decrease in zeta potential of plasmid DNA at 0.01 mg/ml after 1 hr by light scatterning method (reference value: -50.7 +/- 1 mV); type: functional
Compound,MIC [1],MIC [2],MIC [3],MIC [4],also measured
Cl.OCc1c(O)c(C[P+](c2ccccc2)(c2ccccc2)c2ccccc2)nc(C[P+](c2ccccc2)(c2ccccc2)c2ccccc2)c1C[P+](c1ccccc1)(c1ccccc1)c1ccccc1.[Cl-].[Cl-].[Cl-],> 1000 µg/mL,500 µg/mL,500 µg/mL,> 1000 µg/mL,
Cc1nc(CO)c(C[P+](c2ccccc2)(c2ccccc2)c2ccccc2)c(CO)c1O.Cl.[Cl-],> 1000 µg/mL,1000 µg/mL,1000 µg/mL,> 1000 µg/mL,
CC(=O)Oc1c(C)nc(C[P+](c2ccccc2)(c2ccccc2)c2ccccc2)c2c1COC(C)(C)OC2.[Cl-],> 1000 µg/mL,100 µg/mL,100 µg/mL,> 1000 µg/mL,
Cl.OCc1c(C[P+](c2ccccc2)(c2ccccc2)c2ccccc2)cnc(C[P+](c2ccccc2)(c2ccccc2)c2ccccc2)c1O.[Cl-].[Cl-],> 1000 µg/mL,250 µg/mL,250 µg/mL,> 1000 µg/mL,
CN[C@H](CC(C)C)C(=O)N[C@H]1C(=O)N[C@@H](CC(N)=O)C(=O)N[C@H]2C(=O)N[C@H]3C(=O)N[C@H](C(=O)N[C@H](C(=O)O)c4cc(O)cc(O)c4-c4cc3ccc4O)[C@H](O)c3ccc(c(Cl)c3)Oc3cc2cc(c3O[C@@H]2O[C@H](CO)[C@@H](O)[C@H](O)[C@H]2O[C@H]2C[C@](C)(N)[C@H](O)[C@H](C)O2)Oc2ccc(cc2Cl)[C@H]1O [VANCOMYCIN],> 1000 µg/mL,2.5 µg/mL,2.5 µg/mL,> 1000 µg/mL,
Cc1ncc(C[P+](c2ccccc2)(c2ccccc2)c2ccccc2)c2c1OC(C)(C)OC2.[Cl-],> 1000 µg/mL,1000 µg/mL,1000 µg/mL,> 1000 µg/mL,

# Second part, led by results:
MIC [1],MIC [2],MIC [3],MIC [4],Compound,also measured
> 1000 µg/mL,> 1000 µg/mL,> 1000 µg/mL,> 1000 µg/mL,Cl.OCc1nc(C[P+](c2ccccc2)(c2ccccc2)c2ccccc2)c(O)c(CO)c1CO.[Cl-],
> 1000 µg/mL,1000 µg/mL,1000 µg/mL,> 1000 µg/mL,Cc1nc(C[P+](c2ccccc2)(c2ccccc2)c2ccccc2)c(CO)c(CO)c1O.Cl.[Cl-],
> 1000 µg/mL,50 µg/mL,62.5 µg/mL,> 1000 µg/mL,CC1(C)OCc2c(C[P+](c3ccccc3)(c3ccccc3)c3ccccc3)cnc(C[P+](c3ccccc3)(c3ccccc3)c3ccccc3)c2O1.[Cl-].[Cl-],
> 1000 µg/mL,5 µg/mL,5 µg/mL,> 1000 µg/mL,Cc1nc(C[P+](c2ccccc2)(c2ccccc2)c2ccccc2)c(C[P+](c2ccccc2)(c2ccccc2)c2ccccc2)c2c1OC(C)(C)OC2.[Cl-].[Cl-],Activity [5]: Active; Activity [6]: Active; Activity [7]: 0.844; Activity [8]: -35.2 mV; Activity [9]: 452.3 nm; Activity [10]: Active; CC50 at 72 h [11]: 160 µg/mL; Activity [12]: 500.9 nm; Activity [13]: 0.717; Activity [14]: -46.6 mV
> 1000 µg/mL,50 µg/mL,50 µg/mL,> 1000 µg/mL,CC1(C)OCc2c(C[P+](c3ccccc3)(c3ccccc3)c3ccccc3)c(C[P+](c3ccccc3)(c3ccccc3)c3ccccc3)nc(C[P+](c3ccccc3)(c3ccccc3)c3ccccc3)c2O1.[Cl-].[Cl-].[Cl-],
> 1000 µg/mL,1000 µg/mL,1000 µg/mL,> 1000 µg/mL,Cc1ncc(C[P+](c2ccccc2)(c2ccccc2)c2ccccc2)c(CO)c1O.Cl.[Cl-],
> 1000 µg/mL,> 1000 µg/mL,> 1000 µg/mL,> 1000 µg/mL,CC1(C)OCc2c(CO)c(CO)nc(C[P+](c3ccccc3)(c3ccccc3)c3ccccc3)c2O1.[Cl-],
> 1000 µg/mL,1000 µg/mL,1000 µg/mL,> 1000 µg/mL,Cc1nc(C[P+](c2ccccc2)(c2ccccc2)c2ccccc2)c(C[P+](c2ccccc2)(c2ccccc2)c2ccccc2)c(CO)c1O,
